Screens as filed in PubChem.
RGS4 act = RGS4 potentiation or activation | AID 463111 | HEK293 M3R/inducible RGS4, carbachol calcium flux Fluo4; active compounds read low | B-score at 10 µM | actives 0.92% (n = 310,000);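 active means B-score of the integrated calcium signal more than 4 SD below the library mean, with starting fluorescence not abnormally high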;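 further: negative B-score means reduced calcium response which marks RGS4 activation or potentiation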
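Test system: HEK293 cells with stable M3R and inducible RGS4; also added: carbachol at ECmax as muscarinic agonist stimulus; schedule: dye loading 30 min 37 °C, buffer rest 30 min RT; technique: kinetic calcium fluorescence imaging with Fluo4-AM dye, 2 µM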
MrgX1 agonist = activates human MrgX1 receptor signaling; MrgX1-HEK293 cells, Fluo-4 calcium fluorescence, agonist mode; active compounds read high; Q96LB2; B-score at 10 µM; AID 588627; actives 0.44% (n = 310,000);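 active means calcium response B-score plate-corrected fluorescence ratio at least 3 library SD, with starting fluorescence B-score inside 5 SD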
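Test system: HEK293 cells stably expressing human MrgX1 receptor; amount: 15,000 cells per well; doses: compound delivered in addition one of three; times: overnight plating before 1 h dye loading; detection: Fluo-4 NW calcium-flux fluorescence, kinetic read; read-out basis: B-scored fluorescence response ratio; controls: positive and negative controls per plate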
Cl transport mod = KCC2 (human) Cl- transport modulation. KCC2 cells, thallium flux FluoZin-2 fluorescence. B-score of Tl+ flux slope (higher = more flux/activation; lower = inhibition) at 10 µM. AID 1456. Q9H2X9. actives 2.2% (n = 190,000);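 active means thallium flux slope and its plate-corrected score both differing from the plate sample mean at a set confidence after two filtering rounds, in either direction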;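 further: slope of fluorescence scaled to starting intensity during 10 to 20 s after thallium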
MrgX1 allo act = allosterically activates human MrgX1 receptor signaling; Q96LB2; MrgX1-HEK293, Fluo-4 calcium flux, FDSS; active compounds read high; actives 0.63% (n = 310,000); B-score at 10 µM;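 active means plate-corrected calcium response at least 3 library SD above typical, normal starting fluorescence, not activating the receptor alone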;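 further: compound read alongside a low EC10 to EC30 dose of BAM8-22 agonist; peak minus trough fluorescence over baseline measured at the second addition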
MrgX1 antag = blocks BAM8-22 activation of human MrgX1 receptor; Q96LB2; MRGX1-HEK293 calcium flux, Fluo-4, BAM8-22 antagonism; active compounds read low; B-score at 10 µM; actives 1.3% (n = 310,000);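 active means calcium-response B-score plate-corrected more than 3 library SD below zero, starting fluorescence within 5 deviations, no agonist response on first addition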;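 further: peak minus trough fluorescence over baseline after final BAM8-22 challenge near maximal dose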
RGS4 inh = inhibitors of human RGS4 | P49798 | HEK293 M3R/RGS4 inducible, Fluo-4 calcium flux; active compounds read high; triggered by carbachol at its EC20 | B-score at 10 µM | actives 0.45% (n = 310,000) | AID 463165;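 active means B-score, a plate-corrected calcium signal, over three deviations above library mean, with baseline fluorescence within five deviations of library mean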;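 further: RGS4 expression induced by doxycycline in cells with stable M3 receptor; B-score is computed from the integrated fluorescence ratio over baseline after carbachol; higher B-score means a larger calcium signal and so more RGS4 inhibition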
Target sequence (P49798 whole entry, looked up): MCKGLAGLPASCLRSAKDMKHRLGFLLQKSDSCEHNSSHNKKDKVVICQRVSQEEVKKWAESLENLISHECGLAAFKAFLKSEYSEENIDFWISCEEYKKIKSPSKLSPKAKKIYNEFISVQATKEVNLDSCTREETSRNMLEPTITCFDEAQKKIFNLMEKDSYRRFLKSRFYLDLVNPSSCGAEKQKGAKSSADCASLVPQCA
* hit, by the source's call. Hits are enriched below; roughly 4.7% of the tested compounds scored in any of these assays.

Cc1ccc(C)c(NC(=S)NNC(=O)c2csc3c2CCC(C)C3)c1 (centres undefined) was read as RGS4 act inactive, MrgX1 agonist inactive, Cl transport mod 21.3*, MrgX1 allo act inactive, MrgX1 antag inactive and RGS4 inh inactive.
Cc1cccc(C(=O)N[C@H](C(=O)Nc2nc(C)cs2)C(C)C)c1 was read as RGS4 act inactive, MrgX1 agonist inactive, Cl transport mod 0.586, MrgX1 allo act inactive, MrgX1 antag inactive and RGS4 inh inactive.
`CCOc1ccc(NC(=O)CN(C)C(=O)c2ccc3nc(CC)c(CC)nc3c2)cc1OCC` gave RGS4 act inactive, MrgX1 agonist inactive, MrgX1 allo act 7.45*, MrgX1 antag inactive and RGS4 inh inactive.
For CCCNC(=O)Cn1c(=O)/c(=C\c2ccc(-c3cccc([N+](=O)[O-])c3)o2)s/c1=C\C(=O)C(C)(C)C the results were RGS4 act inactive, MrgX1 agonist inactive, Cl transport mod -0.975, MrgX1 allo act inactive, MrgX1 antag -6.84* and RGS4 inh inactive.
For O=C(C1CCCCC1)N1CCN(S(=O)(=O)c2cccc([N+](=O)[O-])c2)CC1 the results were RGS4 act inactive, MrgX1 agonist inactive, MrgX1 allo act inactive, MrgX1 antag inactive and RGS4 inh inactive.
Cc1cc(C(=O)N2CCN(C(c3ccccc3)c3ccccc3)CC2)no1 was read as RGS4 act inactive, MrgX1 agonist inactive, Cl transport mod -0.00428, MrgX1 allo act inactive, MrgX1 antag inactive and RGS4 inh inactive.
`CC(=O)NC(=S)Nc1ccc(NC(=S)NC(=O)/C=C/c2ccco2)cc1` gave RGS4 act inactive, MrgX1 agonist inactive, Cl transport mod -0.737, MrgX1 allo act inactive, MrgX1 antag inactive and RGS4 inh inactive.
For COc1ccc(-c2csc(NC(=O)CSCC(=O)Nc3cc(C)on3)n2)cc1OC the results were RGS4 act inactive, MrgX1 agonist 29.4*, MrgX1 allo act inactive, MrgX1 antag inactive and RGS4 inh inactive.
For O=C(c1cc(-c2ccccc2Cl)nc2ccccc12)N1CCN(c2ccccc2O)CC1 the results were RGS4 act -7.61*, MrgX1 agonist inactive, MrgX1 allo act inactive, MrgX1 antag inactive and RGS4 inh inactive.
For Cn1c(C(=O)N2CCN(c3ccc(Cl)cc3)CC2)cc2c(=O)[nH]c3ccccc3c21 the results were RGS4 act inactive, MrgX1 agonist inactive, MrgX1 allo act inactive, MrgX1 antag inactive and RGS4 inh inactive.
CC(=O)NC(=S)Nc1sc2c(c1C#N)CCCCC2 was read as RGS4 act inactive, Cl transport mod -0.39 and RGS4 inh inactive.
For CCc1nc(SCC(=O)N2CC(=O)Nc3ccccc32)c2c(C)c(C)sc2n1 the results were RGS4 act inactive, MrgX1 agonist inactive, Cl transport mod 5.5*, MrgX1 allo act inactive, MrgX1 antag inactive and RGS4 inh inactive.
CCn1c(=O)c(C(=O)NNC(=O)c2ccc(Cl)cc2Cl)c(O)c2ccccc21 was read as RGS4 act -7.85*, MrgX1 agonist 69*, MrgX1 allo act inactive, MrgX1 antag inactive and RGS4 inh inactive.
For CC(C)(C)CC(C)(C)NCC(=O)Nc1c2c(nc3ccccc13)CCC2 the results were RGS4 act inactive, MrgX1 agonist inactive, MrgX1 allo act inactive, MrgX1 antag inactive and RGS4 inh inactive.
For O=C(/C=C/c1ccc(OC(F)F)cc1)Nc1cccc(S(=O)(=O)NC2=NCCCCC2)c1 the results were RGS4 act inactive, MrgX1 agonist inactive, MrgX1 allo act inactive, MrgX1 antag -8.24* and RGS4 inh inactive.
`S=c1[nH]nc(-c2ccco2)n1/N=C/c1ccc(Cl)cc1Cl` gave RGS4 act inactive, MrgX1 agonist inactive, Cl transport mod 15.5*, MrgX1 allo act inactive, MrgX1 antag inactive and RGS4 inh inactive.
For CN(c1ccccc1)S(=O)(=O)c1ccc(NC(=O)c2ccccc2)cc1 the results were RGS4 act inactive, MrgX1 agonist inactive, Cl transport mod -1.03, MrgX1 allo act inactive, MrgX1 antag inactive and RGS4 inh inactive.
